Bioassay records from PubChem.
Autophagy HCS: autophagy modulation, high-content screen. MEF GFP-LC3 puncta imaging; test concentration mostly 10 µM. calls only at 10 µM (by protocol). 190,000 tested, 0.98% active. AID 463193;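 active means percentage of spot-positive cells more than 3 SD above its plate mean, without a fluorescence outlier flag or 80% toxicity; inconclusive means no clear call, values can overlap the other calls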;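 further: spot-positive cell cutoff set from DMSO-treated cells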
Cl transport mod: modulators of human KCC2 chloride dependent transport; Q9H2X9; KCC2 cells, thallium flux FluoZin-2 fluorescence; B-score of Tl+ flux slope (higher = more flux/activation; lower = inhibition) at 10 µM; 190,000 tested, 2.2% active; AID 1456;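 active means thallium flux slope and its plate-corrected score both differing from the plate sample mean at a set confidence after two filtering rounds, in either direction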;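 further: slope of fluorescence scaled to starting intensity during 10 to 20 s after thallium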
SKKanGAS inh: SKKanGAS growth inhibition. S. pyogenes SKKanGAS, kanamycin growth, BacTiter-Glo, 6 h. inhibition, % at 7.5 µM. 300,000 tested, 1.3% active. AID 1662;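 active means mean replicate score, as percent of positive control median, at least 50; inconclusive means mean below 50 but one replicate at or above 50; inactive means mean and every replicate below 50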;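 further: strain carries kanamycin resistance gene driven by streptokinase promoter and grows in 40 µg/ml kanamycin; loss of luminescence reflects streptokinase promoter inhibition or plain growth inhibition; 0% = median of DMSO wells and 100% = positive control at its reference dose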
Ins promoter up: MIN6 insulin promoter up-regulation; z-score at 5 µM; AID 1625; 190,000 tested, 0.3% active; MIN6 insulin promoter-GFP reporter, high-content imaging; stronger effect = higher value;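 active means z-score above 3 at 5 µM with at least 500 cells counted in the well; inconclusive means wells under 500 cells, flagged as cytotoxic or low count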
Rad51 HR inh: Rad51 (human) homologous recombination inhibition; inhibition, % at 10 µM; Q06609; AID 1385; hRad51 DNA strand exchange, fluorescence dequenching; 200,000 tested, 0.085% active;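 active means inhibition above 40% at the single screening dose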;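 further: 0% = DMSO control wells and 100% = blanks with heterologous ssDNA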
Target sequence (Q06609 whole entry, looked up): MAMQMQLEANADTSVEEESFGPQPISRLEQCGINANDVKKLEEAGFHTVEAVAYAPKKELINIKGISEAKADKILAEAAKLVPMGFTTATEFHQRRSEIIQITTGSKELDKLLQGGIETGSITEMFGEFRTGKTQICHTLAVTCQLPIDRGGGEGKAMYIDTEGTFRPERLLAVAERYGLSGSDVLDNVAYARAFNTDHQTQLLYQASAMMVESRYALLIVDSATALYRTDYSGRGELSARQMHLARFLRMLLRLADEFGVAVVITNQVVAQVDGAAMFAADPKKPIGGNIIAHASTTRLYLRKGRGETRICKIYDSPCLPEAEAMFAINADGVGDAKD
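Read-out basis: percent inhibition relative to plate controls and blanks / Assay system: human Rad51 nucleoprotein filaments preassembled on unlabelled ssDNA / Timing: filaments 15 min 37 °C, then compound 30 min / Control set: per-plate controls and blanks / Technique: fluorescence dequenching at 485/520 nm / Compound: 10 µM final, single point / Also added: Fluorescein- and BHQ1-tagged 47-mer duplex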
WT yeast gro inh: growth inhibition of WT yeast, mitochondrial fusion screen; mitochondrial fusion phenotypic screen, WT strain; AID 1362; inhibition, % at 10 µM; 190,000 tested, 2.1% active; in the data active means inhibition above about 58%; tested in S. cerevisiae
KCC2 secondary: confirmation of human KCC2 transport modulators | shares compounds with Cl transport mod | HEK293-KCC2, thallium flux, FluoZin2 fluorescence; stronger effect = higher value | normalised thallium flux (F/F0 slope) at 10 µM | 3,700 tested, 15% active | AID 1713;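 active means thallium flux slope above the same plate's solvent-only control mean plus 3 SD; inconclusive means the two replicate wells disagree; inactive means no significant difference from solvent-only control wells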
KCC2 bumet counter: bumetanide-insensitive thallium flux in KCC2 cells with ouabain, counter-screen; shares compounds with Cl transport mod; HEK293-KCC2 + bumetanide/ouabain, thallium flux FluoZin2; stronger effect = higher value; normalized thallium flux at 10 µM; 3,700 tested, 49% active; AID 1714;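 active means thallium entry rate above the same plate's blocked-transporter control wells by more than 3 SD; inconclusive means the two repeat wells disagree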;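 further: raw slope of fluorescence over initial fluorescence between 10 and 20 s after thallium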
KCC2 sec2: KCC2 (human) modulation, second secondary assay | 3,700 tested, 23% active | shares compounds with Cl transport mod | normalized thallium flux at 10 µM | HEK293-KCC2, thallium flux FluoZin2 fluorescence; actives lie on both sides; F/F0 rise rate, 10–20 s post-thallium | AID 1715;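 active means thallium flux slope more than 3 SD above or below the plate's solvent-only control mean, mostly below; inconclusive means the two repeat wells disagreed; inactive means no significant shift from solvent-only controls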;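 further: raw slope with 0.1% DMSO as baseline and bumetanide as block control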
HEK293 Tl flux: acts in parental HEK cells, KCC2 counter-screen; shares compounds with Cl transport mod; HEK293 parental cells, thallium flux FluoZin2, ouabain; baseline-ratio fluorescence slope, 10–20 s after thallium; thallium flux rate (normalised fluorescence) at 10 µM; 3,700 tested, 46% active;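 active means thallium flux rate significantly above the same plate's solvent-only control wells, beyond their mean plus 3 SD; inconclusive means the two replicate wells gave conflicting results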
KCC2 retest ouab: confirmation of human KCC2 modulators with ouabain. shares compounds with Cl transport mod. HEK293-KCC2, thallium flux FluoZin2 fluorescence; bidirectional: low = inhibitor, high = activator. raw Tl+ flux slope (below DMSO = inhibition, above = activation) at 10 µM. 3,700 tested, 48% active. AID 1717;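 active means thallium flux slope beyond 3 SD from same-plate DMSO control mean in most replicates, usually higher, sometimes lower; inconclusive means repeat tests gave conflicting results; inactive means no significant difference from controls in most replicates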;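 further: slope of initial-normalized fluorescence between seconds 10 and 20 after thallium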
HEK293 Tl flux2: parental HEK flux effect, counter-screen 2; AID 1718; thallium flux slope at 10 µM; shares compounds with Cl transport mod; 3,700 tested, 33% active; HEK293 parental, thallium flux FluoZin-2 fluorescence slope;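 active means thallium flux slope above the same plate's solvent-control mean plus 3 SD in both duplicate wells; inconclusive means duplicate wells that disagreed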;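 further: run without ouabain in cells lacking the KCC2 cotransporter; slope of fluorescence scaled to its starting value between 10 and 20 s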
* marks the source's active call; other numbers are inactive results; i = inactive; u = inconclusive; x = no result shown. This is a sample that favours compounds with a hit; in the whole collection about 4.2% have one here.

SMILES | Autophagy HCS | Cl transport mod | SKKanGAS inh | Ins promoter up | Rad51 HR inh | WT yeast gro inh | KCC2 secondary | KCC2 bumet counter | KCC2 sec2 | HEK293 Tl flux | KCC2 retest ouab | HEK293 Tl flux2
O=c1cc(CSc2nnnn2-c2ccccc2)nc2scc(-c3ccccc3)n12 | i | -4.71* | 2.2 | 0.46 | -0.8 | -22.4 | 0.00883 | 0.00724 | 0.0235* | 0.00652 | 0.0127* | 0.00936
O=C(NCCCn1ccnc1)c1nn2c(C(F)(F)F)cc(-c3ccccc3)nc2c1Cl | i | -0.151 | u | -0.64 | 15.0 | -4.5 | x | x | x | x | x | x
O=C(Nc1ccc(F)c(Cl)c1)c1cncs1 | x | x | -3.3 | x | x | x | x | x | x | x | x | x
O=[N+]([O-])c1ccc2nc(/C=C/c3ccc(Cl)cc3)[nH]c2c1 | i | -4.48* | 3.0 | -0.95 | 0.5 | 67.2* | 0.00696 | 0.00524 | 0.0293 | 0.00775 | u | 0.00989
CC(c1ccc(F)cc1)n1c(-c2cccs2)n[nH]c1=S (centres undefined) | i | 5.19* | -1.0 | -0.33 | -7.0 | 35.9 | 0.00564 | 0.0165* | 0.0315 | 0.014* | u | 0.0157*
C=CCNC(=O)c1ccc(-n2cccc2)cc1 | i | -0.388 | 1.9 | -0.72 | -4.5 | -13.2 | x | x | x | x | x | x
COc1ccccc1N1CCN(C2CCN(C(=O)COc3ccccc3)CC2)CC1 | i | -0.284 | -4.5 | -0.93 | 1.2 | -5.9 | x | x | x | x | x | x
O=S(=O)(c1ccc(Cl)cc1)N(CCCN1CCOCC1)Cc1cccs1 | i | x | -3.2 | 0.33 | 17.0 | 5.2 | 0.0169 | 0.00417 | 0.029 | u | 0.015 | 0.00991
Oc1ccccc1/C=N/NC(=S)NC1CC2CCC1C2 (centres undefined) | x | 14.8* | 69.7* | -0.09 | 0.7 | x | 0.00974 | 0.0371* | 0.0283 | 0.0158* | 0.0304* | u
CC(=O)Nc1ccc(S(=O)(=O)N(C)CC(=O)OCC(=O)N2CCc3ccccc32)cc1 | i | -3.82* | -4.4 | -0.21 | x | -2.0 | 0.00673 | 0.00653 | 0.0285 | u | 0.0196* | u
COc1ccc(-c2nc(=S)c3ccc4ccccc4c3[nH]2)cc1 | i | 78.7* | -11.8 | 0.49 | 9.2 | 10.5 | 0.0216* | 0.113* | 0.0478* | 0.0857* | 0.0799* | 0.0398*
CCOc1ccc(OCC)c(NC(=O)C2CCCN(c3nc(C)cc(C)n3)C2)c1 (centres undefined) | i | -3.75* | 17.5 | x | -5.2 | 22.1 | 0.00604 | 0.00409 | u | 0.00572* | 0.0139* | u
Cc1ccc(-c2cn(-c3ccccc3F)c(=S)[nH]2)cc1 | x | x | 2.5 | x | x | x | x | x | x | x | x | x
S=C(Nc1ccccn1)Nc1ccccc1Cl | i | 5.01* | 14.9 | 1.25 | x | 18.3 | 0.00795 | 0.0138* | 0.029 | 0.00821* | u | 0.00927
COC1=C/C(=C/c2c(N)n3cc(C)sc3nc2=O)C=CC1=O | i | -6.56* | -1.0 | 0.39 | x | 2.5 | 0.00383* | -0.00151* | 0.0171* | 0.00281* | 0.00805* | 0.00599*
Cc1ccc(NC(=S)NC(NC(=O)c2ccco2)C(Cl)(Cl)Cl)cc1 (centres undefined) | i | 8.16* | 8.3 | 0.41 | 1.6 | 1.1 | 0.00739 | 0.00435 | 0.029 | 0.00794 | 0.0176 | 0.0106
CCOC(=O)c1c(NC(=O)C2C3CCC(O3)C2C(=O)O)sc2c1CCC(CC)C2 (centres undefined) | i | -0.465 | 21.8 | -0.09 | 3.9 | -10.3 | x | x | x | x | x | x
Cc1cccc(NC(=O)NCC(c2cccnc2)N2CCOCC2)c1 (centres undefined) | i | x | -5.7 | x | x | 8.0 | 0.0116 | 0.00681 | 0.0348 | 0.00812 | 0.0218 | 0.0108
CCOC(=O)C1CSC(CC(=O)Nc2ccc(OC(F)(F)F)cc2)C(=O)N1 (centres undefined) | x | -0.366 | 0.0 | 0 | x | x | x | x | x | x | x | x
COc1cc(C(=S)N2CCOCC2)cc(OC)c1OC(=O)Cc1ccc(F)cc1 | i | -4.31* | -5.2 | 0 | -0.9 | 14.5 | 0.00918 | 0.00689 | 0.028* | 0.00392 | 0.0159* | 0.0114
COc1ccc(Oc2c(Cl)cnn(-c3ccc(F)cc3)c2=O)cc1 | i | -3.08* | -12.4 | 0.2 | 19.5 | 4.8 | 0.00843 | u | 0.0319 | 0.00624 | 0.0168* | 0.00917
CCCCSc1nnc(-c2ccc(OC)cc2)n1C | i | -5.03* | -5.7 | x | 1.2 | -16.6 | 0.00575 | 0.004 | 0.0283 | 0.00694 | 0.0173 | 0.00984
COc1ccccc1NC(=O)C1CCN(C(=O)NCc2ccccc2)CC1 | x | x | 7.1 | x | x | x | x | x | x | x | x | x
CC1Cc2ccccc2N1C(=O)COC(=O)c1cccnc1Cl (centres undefined) | i | -4.01* | -2.0 | x | -4.8 | -10.9 | 0.00711 | 0.00609 | 0.0275 | 0.0064 | u | u
N#CCCCSc1ncccc1-c1nc2ccccc2[nH]1 | i | 0.436 | x | x | x | 6.6 | 0.00789 | 0.00606 | 0.0269 | 0.00663 | 0.0203 | 0.00858
SMILES | Autophagy HCS | Cl transport mod | SKKanGAS inh | Ins promoter up | Rad51 HR inh | WT yeast gro inh | KCC2 secondary | KCC2 bumet counter | KCC2 sec2 | HEK293 Tl flux | KCC2 retest ouab | HEK293 Tl flux2
Cc1c(Cl)c([N+](=O)[O-])nn1CCCC(=O)N1CCN(c2ccccc2)CC1 | i | -2.74* | -3.1 | -0.11 | 1.1 | -0.9 | 0.01 | u | 0.0354 | 0.00814 | 0.021 | u
O=C(OCC(=O)N1CCc2ccccc2C1)c1ccc(N2CCOCC2)c([N+](=O)[O-])c1 | i | -4.3* | -5.6 | -0.29 | -0.5 | -2.6 | 0.00556 | 0.00502 | 0.0218* | 0.0072 | u | 0.0113
O=C(Nc1ccc(OC(F)(F)F)cc1)c1[nH]ncc1[N+](=O)[O-] | i | 13* | 2.2 | -0.11 | 18.4 | 15.0 | 0.00809 | 0.0204* | 0.0328 | 0.0221* | u | 0.0157*
O=S(=O)(NCc1ccco1)c1ccc2c(c1)Cc1ccccc1-2 | i | -3.99* | -8.4 | -0.18 | -3.5 | -4.7 | 0.00624 | 0.0045 | 0.0268 | u | u | 0.0106
Cc1cccc(C(=O)Nc2nnc(-c3cccnc3)o2)c1 | i | 4.65* | 9.4 | 0 | -5.2 | 5.6 | 0.00593 | 0.00934* | 0.0302 | 0.00991* | 0.02 | u
CCc1ccc(C(C)NC(=S)NC2CCCCC2)cc1 (centres undefined) | x | x | 6.6 | x | x | x | x | x | x | x | x | x
COc1ccc(/C(O)=C/Sc2nnc(Cc3ccccc3)o2)cc1 | i | -4.93* | -12.2 | 0.1 | x | 17.6 | 0.00627 | 0.00531 | 0.0246* | 0.00653 | 0.0132* | u
O=C1OCc2ccc(NS(=O)(=O)c3ccc(C(F)(F)F)cc3)cc21 | x | -0.377 | 3.7 | 0.37 | x | x | x | x | x | x | x | x
